{"source": "ChEMBL document CHEMBL1157912", "about": "“Impact of nature and length of linker incorporated in agonists on toll-like receptor 9-mediated immune responses” (J Med Chem, 2010)", "key": {"[1]": {"molecular_target": "T1, Toll-like receptor 9 (Homo sapiens) (UniProt Q9NR96)", "T1 sequence (whole entry)": "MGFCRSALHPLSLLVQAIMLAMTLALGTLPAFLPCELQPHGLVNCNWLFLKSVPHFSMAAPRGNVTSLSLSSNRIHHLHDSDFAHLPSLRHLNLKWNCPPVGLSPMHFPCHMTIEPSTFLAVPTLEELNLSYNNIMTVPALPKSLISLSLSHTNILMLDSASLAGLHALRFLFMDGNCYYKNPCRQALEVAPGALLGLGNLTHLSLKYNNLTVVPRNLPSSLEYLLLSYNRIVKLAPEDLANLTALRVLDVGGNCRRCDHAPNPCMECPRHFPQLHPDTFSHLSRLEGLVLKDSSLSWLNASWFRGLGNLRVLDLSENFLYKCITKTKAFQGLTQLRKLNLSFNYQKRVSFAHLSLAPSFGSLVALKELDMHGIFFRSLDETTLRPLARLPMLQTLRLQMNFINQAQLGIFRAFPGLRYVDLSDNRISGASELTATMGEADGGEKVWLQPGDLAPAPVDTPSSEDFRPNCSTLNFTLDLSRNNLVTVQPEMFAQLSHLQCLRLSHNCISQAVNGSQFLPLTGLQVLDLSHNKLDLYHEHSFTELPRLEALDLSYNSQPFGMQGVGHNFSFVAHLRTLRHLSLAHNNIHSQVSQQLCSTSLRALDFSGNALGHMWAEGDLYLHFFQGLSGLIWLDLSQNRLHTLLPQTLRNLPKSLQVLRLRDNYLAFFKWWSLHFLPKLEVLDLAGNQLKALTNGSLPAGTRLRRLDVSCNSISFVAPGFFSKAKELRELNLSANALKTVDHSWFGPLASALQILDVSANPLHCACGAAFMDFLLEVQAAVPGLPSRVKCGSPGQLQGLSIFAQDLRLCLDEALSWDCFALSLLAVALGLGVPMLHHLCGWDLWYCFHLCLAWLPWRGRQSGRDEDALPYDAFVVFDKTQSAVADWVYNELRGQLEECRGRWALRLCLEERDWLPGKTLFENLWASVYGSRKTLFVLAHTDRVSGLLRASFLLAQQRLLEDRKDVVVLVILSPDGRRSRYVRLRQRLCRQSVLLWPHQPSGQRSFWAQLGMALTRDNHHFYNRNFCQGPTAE", "assay": "Induction of TLR9-mediated human B cell proliferation assessed as [3H]thymidine uptake at 2 to 10 ug/ml after 56 hrs by scintillation counting", "assay_type": "cell-based", "in_short": "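B cells were purified from human PBMCs (healthy volunteers), about 1 × 10⁵ cells, and stimulated with various agonist concentrations for 56 h. Cells were then pulsed with 0.75 μCi [³H]-thymidine and harvested 16 h later. Incorporation was counted by scintillation and reported as cpm.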"}, "[2]": {"molecular_target": "T2, Toll-like receptor 9 (Mus musculus) (UniProt Q9EQU3)", "T2 sequence (whole entry)": "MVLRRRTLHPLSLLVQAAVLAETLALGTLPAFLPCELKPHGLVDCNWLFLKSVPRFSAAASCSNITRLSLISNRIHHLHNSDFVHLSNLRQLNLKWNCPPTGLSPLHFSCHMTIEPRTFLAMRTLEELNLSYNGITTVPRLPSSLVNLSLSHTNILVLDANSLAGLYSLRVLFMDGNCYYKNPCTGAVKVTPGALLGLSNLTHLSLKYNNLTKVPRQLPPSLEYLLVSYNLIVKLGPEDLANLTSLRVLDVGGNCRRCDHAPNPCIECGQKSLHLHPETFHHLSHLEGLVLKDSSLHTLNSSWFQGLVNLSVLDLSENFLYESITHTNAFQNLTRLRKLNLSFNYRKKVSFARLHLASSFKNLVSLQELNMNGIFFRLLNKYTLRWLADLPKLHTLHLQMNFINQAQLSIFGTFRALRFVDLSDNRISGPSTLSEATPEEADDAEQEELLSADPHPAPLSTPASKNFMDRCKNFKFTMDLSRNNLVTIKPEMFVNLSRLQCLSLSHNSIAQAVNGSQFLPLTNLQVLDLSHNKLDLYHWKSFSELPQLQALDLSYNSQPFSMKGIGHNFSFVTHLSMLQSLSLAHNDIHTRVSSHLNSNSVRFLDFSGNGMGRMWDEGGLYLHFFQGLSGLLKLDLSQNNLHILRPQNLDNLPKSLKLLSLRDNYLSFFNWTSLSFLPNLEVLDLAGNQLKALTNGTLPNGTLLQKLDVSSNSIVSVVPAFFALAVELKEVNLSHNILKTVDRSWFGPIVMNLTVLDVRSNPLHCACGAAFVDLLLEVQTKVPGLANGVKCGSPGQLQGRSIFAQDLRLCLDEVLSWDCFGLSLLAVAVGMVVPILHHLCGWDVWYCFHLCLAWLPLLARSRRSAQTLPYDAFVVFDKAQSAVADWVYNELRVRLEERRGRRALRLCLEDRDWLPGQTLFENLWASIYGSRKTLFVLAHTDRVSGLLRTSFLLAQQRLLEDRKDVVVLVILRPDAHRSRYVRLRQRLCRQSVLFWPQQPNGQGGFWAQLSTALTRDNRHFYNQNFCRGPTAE", "assay": "Activation of mouse TLR9 expressed in HEK293 cells assessed as induction of NF-kappaB activity at 1 to 10 ug/ml after 18 hrs by SEAP assay", "assay_type": "cell-based", "in_short": "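HEK293 cells stably expressing mouse TLR9 were grown in DMEM with 10% heat-inactivated FBS. At 80% confluence they were transiently transfected with a SEAP reporter plasmid (100 ng/well, lipofectamine) for 6 h. Medium was then replaced and agonists were added for 18 h. Supernatant SEAP was read with QuantiBlue substrate at 620-645 nm. Results are expressed as fold NF-κB activity over PBS control.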"}}, "note": "Calls of active or inactive are those of the source. No cut-off for these calls is given here."}
{"smiles": "Cc1cn([C@H]2C[C@H](OCC(O)COP(=O)(S)O[C@H]3C[C@H](n4cc(C)c(=O)[nH]c4=O)O[C@@H]3COP(=O)(S)O[C@H]3[C@@H](O)[C@H](n4ccc(N)nc4=O)O[C@@H]3COP(=O)(S)O[C@H]3[C@@H](O)[C@H](n4cnc5c(N)ncnc54)O[C@@H]3COP(=O)(S)O[C@H]3[C@@H](O)[C@H](n4cnc5c(N)ncnc54)O[C@@H]3COP(=O)(S)O[C@H]3[C@@H](O)[C@H](n4ccc(N)nc4=O)O[C@@H]3COP(=O)(S)O[C@H]3[C@@H](O)[C@H](n4ccc(N)nc4=O)O[C@@H]3COP(=O)(S)O[C@H]3[C@@H](O)[C@H](n4cnc5c(N)ncnc54)O[C@@H]3COP(=O)(S)O[C@H]3[C@@H](O)[C@H](n4ccc(N)nc4=O)O[C@@H]3COP(=O)(S)O[C@H]3[C@@H](O)[C@H](n4cnc5c(N)ncnc54)O[C@@H]3COP(=O)(S)O[C@H]3[C@@H](O)[C@H](n4ccc(N)nc4=O)O[C@@H]3COP(=O)(S)O[C@H]3[C@@H](O)[C@H](n4cnc5c(N)ncnc54)O[C@@H]3CO)[C@@H](COP(=O)(S)O[C@H]3[C@@H](O)[C@H](n4ccc(N)nc4=O)O[C@@H]3COP(=O)(S)O[C@H]3[C@@H](O)[C@H](n4cnc5c(N)ncnc54)O[C@@H]3COP(=O)(S)O[C@H]3[C@@H](O)[C@H](n4cnc5c(N)ncnc54)O[C@@H]3COP(=O)(S)O[C@H]3[C@@H](O)[C@H](n4ccc(N)nc4=O)O[C@@H]3COP(=O)(S)O[C@H]3[C@@H](O)[C@H](n4ccc(N)nc4=O)O[C@@H]3COP(=O)(S)O[C@H]3[C@@H](O)[C@H](n4cnc5c(N)ncnc54)O[C@@H]3COP(=O)(S)O[C@H]3[C@@H](O)[C@H](n4ccc(N)nc4=O)O[C@@H]3COP(=O)(S)O[C@H]3[C@@H](O)[C@H](n4cnc5c(N)ncnc54)O[C@@H]3COP(=O)(S)O[C@H]3[C@@H](O)[C@H](n4ccc(N)nc4=O)O[C@@H]3COP(=O)(S)O[C@H]3[C@@H](O)[C@H](n4cnc5c(N)ncnc54)O[C@@H]3CO)O2)c(=O)[nH]c1=O", "note": "(some centres not stated)", "values": [{"measurement": "Activity", "setting": "[1]", "value": "Active"}, {"measurement": "Activity", "setting": "[2]", "value": "Active"}]}
